Assays:
[1] = target: T1, cGMP-dependent 3',5'-cyclic phosphodiesterase (Rattus norvegicus) (UniProt Q01062); experiment: Inhibition of rat PDE2A expressed in baculovirus infected Sf9 cells at 100 nM using iFl-cAMP/iFl-cGMP as substrate by mobility shift assay relative to control
T1 sequence (whole entry): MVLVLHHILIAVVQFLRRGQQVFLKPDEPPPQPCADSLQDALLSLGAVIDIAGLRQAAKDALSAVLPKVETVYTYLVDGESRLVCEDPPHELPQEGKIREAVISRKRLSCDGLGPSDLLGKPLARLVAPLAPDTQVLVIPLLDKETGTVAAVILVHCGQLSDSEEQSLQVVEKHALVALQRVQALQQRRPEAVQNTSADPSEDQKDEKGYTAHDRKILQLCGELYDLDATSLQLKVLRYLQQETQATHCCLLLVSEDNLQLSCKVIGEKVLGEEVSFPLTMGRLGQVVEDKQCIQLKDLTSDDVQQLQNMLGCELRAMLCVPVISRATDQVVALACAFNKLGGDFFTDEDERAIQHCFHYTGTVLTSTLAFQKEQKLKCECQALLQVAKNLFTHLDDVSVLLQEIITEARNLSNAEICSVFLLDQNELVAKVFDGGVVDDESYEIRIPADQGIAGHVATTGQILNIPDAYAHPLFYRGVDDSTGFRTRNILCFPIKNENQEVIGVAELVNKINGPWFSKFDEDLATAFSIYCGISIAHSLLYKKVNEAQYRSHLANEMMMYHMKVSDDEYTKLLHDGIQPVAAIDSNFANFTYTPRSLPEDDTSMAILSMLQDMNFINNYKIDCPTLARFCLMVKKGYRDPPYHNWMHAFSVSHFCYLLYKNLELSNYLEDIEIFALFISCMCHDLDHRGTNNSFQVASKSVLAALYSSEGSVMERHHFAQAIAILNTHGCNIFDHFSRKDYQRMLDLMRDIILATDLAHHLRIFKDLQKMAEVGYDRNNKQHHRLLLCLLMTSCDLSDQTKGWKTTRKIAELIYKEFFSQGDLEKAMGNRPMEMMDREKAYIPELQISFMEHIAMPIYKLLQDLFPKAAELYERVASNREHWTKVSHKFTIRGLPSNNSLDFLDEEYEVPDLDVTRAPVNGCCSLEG

[2] = target: T2, cAMP and cAMP-inhibited cGMP 3',5'-cyclic phosphodiesterase 10A (Homo sapiens, UniProt Q9Y233); experiment: Inhibition of recombinant human N-terminal GST-tagged PDE10A1 ( 2 to 789 residues) expressed in baculovirus infected Sf9 cells at 100 nM using iFl-cAMP/iFl-cGMP as substrate by mobility shift assay relative to control
T2 sequence (Q9Y233 whole entry, the tested form may be a part): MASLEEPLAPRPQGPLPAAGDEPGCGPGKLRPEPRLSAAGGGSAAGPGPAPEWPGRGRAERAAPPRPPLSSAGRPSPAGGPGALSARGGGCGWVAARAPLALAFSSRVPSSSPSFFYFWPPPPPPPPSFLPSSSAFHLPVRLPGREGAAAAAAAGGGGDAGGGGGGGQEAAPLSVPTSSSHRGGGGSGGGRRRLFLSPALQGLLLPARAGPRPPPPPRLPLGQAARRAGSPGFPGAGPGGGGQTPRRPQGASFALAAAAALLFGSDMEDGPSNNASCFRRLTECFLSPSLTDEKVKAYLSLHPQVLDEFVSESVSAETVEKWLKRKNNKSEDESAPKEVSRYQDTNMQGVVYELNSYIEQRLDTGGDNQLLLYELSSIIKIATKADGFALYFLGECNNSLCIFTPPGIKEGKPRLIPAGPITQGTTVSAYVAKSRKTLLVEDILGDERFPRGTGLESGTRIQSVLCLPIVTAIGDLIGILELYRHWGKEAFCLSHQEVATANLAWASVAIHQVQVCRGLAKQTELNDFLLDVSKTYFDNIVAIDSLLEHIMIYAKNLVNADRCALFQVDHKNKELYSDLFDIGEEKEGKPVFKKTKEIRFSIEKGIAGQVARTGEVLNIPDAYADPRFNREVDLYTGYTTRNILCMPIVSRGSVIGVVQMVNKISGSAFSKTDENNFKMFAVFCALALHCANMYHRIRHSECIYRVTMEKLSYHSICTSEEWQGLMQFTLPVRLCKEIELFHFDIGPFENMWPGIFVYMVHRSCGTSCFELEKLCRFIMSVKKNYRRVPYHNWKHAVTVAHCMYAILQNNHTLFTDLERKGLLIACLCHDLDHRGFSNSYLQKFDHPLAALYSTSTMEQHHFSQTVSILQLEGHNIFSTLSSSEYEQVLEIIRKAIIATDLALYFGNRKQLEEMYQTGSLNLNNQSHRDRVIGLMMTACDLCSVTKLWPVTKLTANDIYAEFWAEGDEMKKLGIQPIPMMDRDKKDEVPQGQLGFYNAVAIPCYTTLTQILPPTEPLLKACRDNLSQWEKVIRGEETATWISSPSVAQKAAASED

[3] = target: T3, Dual specificity calcium/calmodulin-dependent 3',5'-cyclic nucleotide phosphodiesterase 1C (Homo sapiens, UniProt Q14123); experiment: Inhibition of recombinant human N-terminal GST-tagged PDE1C (2 to 634 residues) expressed in baculovirus infected Sf9 cells at 100 nM using iFl-cAMP/iFl-cGMP as substrate by mobility shift assay relative to control
T3 sequence (Q14123 whole entry, the tested form may be a part): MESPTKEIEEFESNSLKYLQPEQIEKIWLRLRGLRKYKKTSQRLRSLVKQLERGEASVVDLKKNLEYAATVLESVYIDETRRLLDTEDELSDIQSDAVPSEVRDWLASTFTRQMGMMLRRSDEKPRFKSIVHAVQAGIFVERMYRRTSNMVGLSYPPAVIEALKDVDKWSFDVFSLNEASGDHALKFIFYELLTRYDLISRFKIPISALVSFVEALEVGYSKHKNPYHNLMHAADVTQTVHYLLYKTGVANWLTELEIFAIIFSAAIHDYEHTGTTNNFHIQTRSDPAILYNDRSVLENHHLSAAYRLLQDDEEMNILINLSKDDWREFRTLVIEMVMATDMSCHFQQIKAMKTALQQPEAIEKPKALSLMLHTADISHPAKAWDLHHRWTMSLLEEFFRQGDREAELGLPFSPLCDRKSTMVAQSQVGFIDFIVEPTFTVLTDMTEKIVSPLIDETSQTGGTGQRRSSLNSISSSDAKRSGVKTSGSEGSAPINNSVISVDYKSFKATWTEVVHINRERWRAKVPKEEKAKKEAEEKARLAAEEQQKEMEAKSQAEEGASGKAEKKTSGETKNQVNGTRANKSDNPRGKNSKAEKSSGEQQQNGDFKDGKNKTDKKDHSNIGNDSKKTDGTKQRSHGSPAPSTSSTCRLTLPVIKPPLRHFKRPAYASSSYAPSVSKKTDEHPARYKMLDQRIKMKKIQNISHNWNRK

[4] = target: High affinity cAMP-specific and IBMX-insensitive 3',5'-cyclic phosphodiesterase 8A (Homo sapiens) (UniProt O60658); experiment: Inhibition of recombinant full length human N-terminal GST-tagged PDE8A1 expressed in baculovirus infected Sf9 cells at 100 nM using iFl-cAMP/iFl-cGMP as substrate by mobility shift assay relative to control
Sequence of High affinity cAMP-specific and IBMX-insensitive 3',5'-cyclic phosphodiesterase 8A (Homo sapiens) (O60658 whole entry, the tested form may be a part): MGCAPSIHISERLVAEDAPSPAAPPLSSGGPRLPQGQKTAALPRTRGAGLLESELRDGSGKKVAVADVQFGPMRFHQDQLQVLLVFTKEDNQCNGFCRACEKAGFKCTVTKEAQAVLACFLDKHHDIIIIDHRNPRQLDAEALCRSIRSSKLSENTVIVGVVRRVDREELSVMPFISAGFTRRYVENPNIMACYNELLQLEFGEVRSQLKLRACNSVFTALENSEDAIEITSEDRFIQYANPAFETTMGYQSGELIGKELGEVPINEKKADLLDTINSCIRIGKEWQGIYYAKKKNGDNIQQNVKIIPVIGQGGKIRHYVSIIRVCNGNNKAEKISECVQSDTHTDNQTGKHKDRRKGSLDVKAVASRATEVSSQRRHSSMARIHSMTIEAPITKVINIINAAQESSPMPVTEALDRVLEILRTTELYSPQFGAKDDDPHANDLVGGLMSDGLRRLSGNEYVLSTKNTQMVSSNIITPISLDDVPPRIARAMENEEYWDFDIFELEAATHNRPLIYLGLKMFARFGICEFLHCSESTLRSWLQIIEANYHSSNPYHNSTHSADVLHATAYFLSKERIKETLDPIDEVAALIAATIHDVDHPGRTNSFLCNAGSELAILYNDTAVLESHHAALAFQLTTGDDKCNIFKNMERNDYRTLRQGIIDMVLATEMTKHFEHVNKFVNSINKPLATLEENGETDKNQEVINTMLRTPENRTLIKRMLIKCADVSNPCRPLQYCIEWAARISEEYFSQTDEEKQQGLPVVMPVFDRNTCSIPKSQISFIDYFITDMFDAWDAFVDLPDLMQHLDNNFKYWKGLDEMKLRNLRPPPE

[5] = target: Dual 3',5'-cyclic-AMP and -GMP phosphodiesterase 11A (Mus musculus) (UniProt P0C1Q2); experiment: Inhibition of recombinant mouse N-terminal GST-tagged PDE11A (2 to 933 residues) expressed in baculovirus infected Sf9 cells at 100 nM using iFl-cAMP/iFl-cGMP as substrate by mobility shift assay relative to control
Sequence of Dual 3',5'-cyclic-AMP and -GMP phosphodiesterase 11A (Mus musculus) (P0C1Q2 whole entry, the tested form may be a part): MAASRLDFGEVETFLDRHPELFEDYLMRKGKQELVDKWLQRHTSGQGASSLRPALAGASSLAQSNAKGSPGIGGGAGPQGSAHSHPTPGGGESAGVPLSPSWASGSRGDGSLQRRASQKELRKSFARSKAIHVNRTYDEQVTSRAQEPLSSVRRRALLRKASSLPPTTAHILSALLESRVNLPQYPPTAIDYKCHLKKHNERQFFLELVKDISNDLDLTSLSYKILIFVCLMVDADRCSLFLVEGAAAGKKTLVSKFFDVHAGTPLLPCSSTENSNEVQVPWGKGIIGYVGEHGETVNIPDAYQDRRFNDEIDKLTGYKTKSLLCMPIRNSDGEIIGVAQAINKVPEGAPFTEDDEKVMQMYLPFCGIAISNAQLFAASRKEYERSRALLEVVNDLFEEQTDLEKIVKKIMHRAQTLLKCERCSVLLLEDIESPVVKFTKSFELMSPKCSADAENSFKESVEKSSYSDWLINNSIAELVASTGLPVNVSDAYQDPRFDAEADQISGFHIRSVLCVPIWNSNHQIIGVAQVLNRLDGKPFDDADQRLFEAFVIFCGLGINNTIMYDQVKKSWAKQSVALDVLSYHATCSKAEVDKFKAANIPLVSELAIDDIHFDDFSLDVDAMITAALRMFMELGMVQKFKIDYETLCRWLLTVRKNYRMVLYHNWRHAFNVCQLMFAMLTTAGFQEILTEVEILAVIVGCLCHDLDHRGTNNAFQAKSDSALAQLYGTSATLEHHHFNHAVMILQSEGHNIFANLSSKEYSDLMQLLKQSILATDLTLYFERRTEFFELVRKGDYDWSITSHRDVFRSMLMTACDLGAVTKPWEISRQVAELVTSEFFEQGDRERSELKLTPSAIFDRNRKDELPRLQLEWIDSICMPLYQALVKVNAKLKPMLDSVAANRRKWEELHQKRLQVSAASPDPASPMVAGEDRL

[6] = target: 3',5'-cyclic-AMP phosphodiesterase 4B (Homo sapiens) (UniProt Q07343); experiment: Inhibition of recombinant full length human N-terminal GST-tagged PDE4B1 expressed in baculovirus infected Sf9 cells at 100 nM using iFl-cAMP/iFl-cGMP as substrate by mobility shift assay relative to control
Sequence of 3',5'-cyclic-AMP phosphodiesterase 4B (Homo sapiens) (Q07343 whole entry): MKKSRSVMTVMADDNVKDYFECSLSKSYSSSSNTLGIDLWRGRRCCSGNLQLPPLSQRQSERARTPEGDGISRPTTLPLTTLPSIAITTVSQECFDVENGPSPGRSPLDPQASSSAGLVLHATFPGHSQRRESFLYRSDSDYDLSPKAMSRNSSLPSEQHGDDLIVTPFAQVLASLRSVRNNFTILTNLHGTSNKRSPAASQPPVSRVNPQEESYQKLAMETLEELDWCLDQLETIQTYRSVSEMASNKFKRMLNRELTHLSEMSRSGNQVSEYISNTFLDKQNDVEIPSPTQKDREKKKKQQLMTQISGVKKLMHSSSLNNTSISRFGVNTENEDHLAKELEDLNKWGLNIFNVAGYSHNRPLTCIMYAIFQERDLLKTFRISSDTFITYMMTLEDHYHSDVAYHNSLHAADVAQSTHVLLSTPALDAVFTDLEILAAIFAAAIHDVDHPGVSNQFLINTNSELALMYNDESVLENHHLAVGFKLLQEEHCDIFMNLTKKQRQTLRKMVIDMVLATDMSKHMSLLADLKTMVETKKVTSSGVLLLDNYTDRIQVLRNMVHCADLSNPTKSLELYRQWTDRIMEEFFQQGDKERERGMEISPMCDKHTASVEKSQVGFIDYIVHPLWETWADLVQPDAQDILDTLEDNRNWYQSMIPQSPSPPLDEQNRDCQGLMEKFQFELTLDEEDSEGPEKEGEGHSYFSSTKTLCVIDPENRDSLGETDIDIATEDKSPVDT

[7] = target: Cone cGMP-specific 3',5'-cyclic phosphodiesterase subunit alpha' (Homo sapiens) (UniProt P51160); experiment: Inhibition of PDE6C (unknown origin) at 100 nM using iFl-cAMP/iFl-cGMP as substrate by mobility shift assay relative to control
[8] = target: High affinity 3',5'-cyclic-AMP phosphodiesterase 7A (Homo sapiens) (UniProt Q13946); experiment: Inhibition of PDE7A (unknown origin) at 100 nM using iFl-cAMP/iFl-cGMP as substrate by mobility shift assay relative to control
[9] = target: cGMP-specific 3',5'-cyclic phosphodiesterase (Homo sapiens) (UniProt O76074); experiment: Inhibition of PDE5A1 (unknown origin) at 100 nM using iFl-cAMP/iFl-cGMP as substrate by mobility shift assay relative to control
[10] = target: T4, High affinity cGMP-specific 3',5'-cyclic phosphodiesterase 9A (Homo sapiens, UniProt O76083); experiment: Inhibition of recombinant full length human N-terminal GST-tagged PDE9A2 expressed in baculovirus infected Sf9 cells at 100 nM using iFl-cAMP/iFl-cGMP as substrate by mobility shift assay relative to control
T4 sequence (O76083 whole entry): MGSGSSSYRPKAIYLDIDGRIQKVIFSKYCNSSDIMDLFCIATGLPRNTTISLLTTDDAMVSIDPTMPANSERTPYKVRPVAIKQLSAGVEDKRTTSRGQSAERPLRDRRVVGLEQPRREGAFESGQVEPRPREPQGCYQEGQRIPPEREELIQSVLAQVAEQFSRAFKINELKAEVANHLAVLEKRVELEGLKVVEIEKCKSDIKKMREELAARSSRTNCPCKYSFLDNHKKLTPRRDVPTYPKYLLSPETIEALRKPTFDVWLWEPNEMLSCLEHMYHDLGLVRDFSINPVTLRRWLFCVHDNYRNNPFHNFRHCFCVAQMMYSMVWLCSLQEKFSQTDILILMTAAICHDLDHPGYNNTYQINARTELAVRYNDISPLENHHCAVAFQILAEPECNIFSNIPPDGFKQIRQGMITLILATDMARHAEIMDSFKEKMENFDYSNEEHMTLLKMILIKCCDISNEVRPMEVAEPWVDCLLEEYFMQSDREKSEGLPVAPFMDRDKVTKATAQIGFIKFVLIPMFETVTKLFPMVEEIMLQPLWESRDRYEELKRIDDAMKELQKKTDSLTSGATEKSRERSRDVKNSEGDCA

[11] = target: cGMP-inhibited 3',5'-cyclic phosphodiesterase 3B (Homo sapiens) (UniProt Q13370); experiment: Inhibition of recombinant human N-terminal GST-tagged PDE3B (592 to end residues) expressed in baculovirus infected Sf9 cells at 100 nM using iFl-cAMP/iFl-cGMP as substrate by mobility shift assay relative to control
[12] = Intrinsic clearance in human liver microsomes in presence of NADP/G6P/G6P dehydrogenase/MgCl2 by LC/MS analysis; format: ADME, microsome; settings: read-out: CLH
Procedure, shortened: (§1)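 Phase-1 liver microsomal stability assay for the named species, with intrinsic clearance reported in µl x min^-1 x mg^-1.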

[13] = target: T2, cAMP and cAMP-inhibited cGMP 3',5'-cyclic phosphodiesterase 10A; experiment: Inhibition of PDE10 (unknown origin)
[14] = Intrinsic clearance in rat liver microsomes in presence of NADP/G6P/G6P dehydrogenase/MgCl2 by LC/MS analysis; format: ADME, microsome; settings: read-out: CLH; procedure, shortened: as §1
[15] = Intrinsic clearance in dog liver microsomes in presence of NADP/G6P/G6P dehydrogenase/MgCl2 by LC/MS analysis; format: ADME, Canis lupus familiaris, microsome; settings: read-out: CLH; procedure, shortened: as §1
[16] = Intrinsic clearance in rat liver microsomes; format: ADME, microsome
[17] = Intrinsic clearance in mouse liver microsomes in presence of NADP/G6P/G6P dehydrogenase/MgCl2/metabolic phase 2 co-factor by LC/MS analysis; format: ADME, microsome; settings: read-out: CLH
Procedure, shortened: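 Mouse liver microsomes incubated with both phase 1 and phase 2 co-factors, with intrinsic clearance expressed in µl x min^-1 x mg^-1.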

[18] = target: T2, cAMP and cAMP-inhibited cGMP 3',5'-cyclic phosphodiesterase 10A; experiment: Inhibition of Ca2+/calmodulin-induced recombinant human full length N-terminal GST-tagged PDE10A1 expressed in baculovirus infected Sf9 cells using cAMP as substrate pretreated for 10 mins followed by substrate addition and measured after 40 mins by kinase-Glo luminescence assay; settings: read-out: IC50
[19] = target: T4, High affinity cGMP-specific 3',5'-cyclic phosphodiesterase 9A; experiment: Inhibition of Ca2+/calmodulin-induced recombinant human full length N-terminal GST-tagged PDE9A2 expressed in baculovirus infected Sf9 cells using cGMP as substrate pretreated for 10 mins followed by substrate addition and measured after 60 mins by kinase-Glo luminescence assay
Procedure, shortened: (§2)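 Selectivity screen run as a PDE-Glo enzymatic-activity luminescence assay, with IC50 values determined against each counter-screen PDE isoform.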

[20] = target: T3, Dual specificity calcium/calmodulin-dependent 3',5'-cyclic nucleotide phosphodiesterase 1C; experiment: Inhibition of Ca2+/calmodulin-induced full-length recombinant human N-terminal GST-tagged PDE1C expressed in baculovirus infected Sf9 insect cells using cAMP as substrate pretreated for 10 mins followed by substrate addition and measured after 30 mins by kinase-Glo luminescence assay; procedure, shortened: as §2

inhibition [1] [%] | inhibition [2] [%] | inhibition [3] [%] | inhibition [4] [%] | inhibition [5] [%] | inhibition [6] [%] | inhibition [7] [%] | inhibition [8] [%] | inhibition [9] [%] | inhibition [10] [%] | inhibition [11] [%] | microsomal CLint [12] [µL/min/mg] | IC50 [13] [nM] | microsomal CLint [14] [µL/min/mg] | microsomal CLint [15] [µL/min/mg] | CLH [16] [µL/min/mg] | microsomal CLint [17] [µL/min/mg] | IC50 [18] [nM] | IC50 [19] [nM] | IC50 [20] [nM] | Structure (SMILES)
8 | 99 | 16 | -4 | 8 | 3 | -3 | 8 | 6 | -7 | -3 | – | – | – | – | – | – | – | – | – | Cc1ncc(C)n2nc(-c3ccc4nc(-c5ccccc5)[nH]c4c3)nc12
– | – | – | – | – | – | – | – | – | – | – | 11.6 | 37 | 68.9 | 16.3 | 68.8 | 28.9 | – | – | – | Cc1ncc(C)n2nc(-c3ccn4cc(-c5ccccc5)nc4c3)nc12
9 | 98 | 5 | -1 | 9 | 4 | 18 | 26 | 6 | -3 | 7 | 1.8 | – | 5.6 | 7.4 | – | 0.6 | 35 | > 10000 | > 10000 | Cc1ncc(C)n2nc(-c3ccn4cc(-c5ccccc5)nc4n3)nc12

— ChEMBL document CHEMBL4152287, “Synthesis and characterization of novel classes of PDE10A inhibitors - 1H-1,3-benzodiazoles and imidazo[1,2-a]pyrimidines” (Eur J Med Chem, 2018)
